Experimental data as given in ChEMBL document CHEMBL1141179 (J Med Chem, 2005).

Assays:
[1] = target: Somatostatin receptor type 1 (Homo sapiens, UniProt P30872); assay: Inhibition of 125I-[Leu8,D-Trp22,Tyr25]SRIF-28 binding to human somatostatin receptor type 1
Procedure, shortened: (§1)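 Human sst1 or sst5 receptor stably expressed in CHO-K1 cells. 20 µm cryostat sections of cell membrane pellets were used for receptor autoradiography. IC50 (nM) came from competitive radioligand displacement. Values are mean ± SEM when N ≥ 3; otherwise mean with single values.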

[2] = target: Somatostatin receptor type 4 (Homo sapiens, UniProt P31391); assay: Inhibition of 125I-[Leu8,D-Trp22,Tyr25]SRIF-28 binding to human somatostatin receptor type 4
[3] = target: Somatostatin receptor type 3 (Homo sapiens, UniProt P32745); assay: Inhibition of 125I-[Leu8,D-Trp22,Tyr25]SRIF-28 binding to human somatostatin receptor type 3
Procedure, shortened: (§2)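 Human sst2 or sst3 receptor stably expressed in CCL39 cells. 20 µm cryostat sections of cell membrane pellets were used for autoradiographic binding. IC50 (nM) came from competitive displacement. Values are mean ± SEM when N ≥ 3; otherwise mean with single values.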

[4] = target: Somatostatin receptor type 2 (Homo sapiens, UniProt P30874); assay: Inhibition of 125I-[Leu8,D-Trp22,Tyr25]SRIF-28 binding to human somatostatin receptor type 2; procedure, shortened: as §2
[5] = target: Somatostatin receptor type 5 (Homo sapiens, UniProt P35346); assay: Inhibition of 125I-[Leu8,D-Trp22,Tyr25]SRIF-28 binding to human somatostatin receptor type 5; procedure, shortened: as §1
Chain of Somatostatin receptor type 5 (P35346 whole entry): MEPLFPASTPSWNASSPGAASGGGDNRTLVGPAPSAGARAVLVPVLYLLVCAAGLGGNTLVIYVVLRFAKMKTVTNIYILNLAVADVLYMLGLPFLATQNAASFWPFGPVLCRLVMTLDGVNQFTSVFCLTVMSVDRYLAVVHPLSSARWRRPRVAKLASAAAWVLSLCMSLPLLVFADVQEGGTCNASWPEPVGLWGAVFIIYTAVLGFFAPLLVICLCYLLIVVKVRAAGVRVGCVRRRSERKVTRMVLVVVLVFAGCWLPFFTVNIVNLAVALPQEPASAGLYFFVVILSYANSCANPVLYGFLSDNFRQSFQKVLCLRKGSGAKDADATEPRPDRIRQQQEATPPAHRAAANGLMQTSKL

Chain of Somatostatin receptor type 3 (P32745 whole entry): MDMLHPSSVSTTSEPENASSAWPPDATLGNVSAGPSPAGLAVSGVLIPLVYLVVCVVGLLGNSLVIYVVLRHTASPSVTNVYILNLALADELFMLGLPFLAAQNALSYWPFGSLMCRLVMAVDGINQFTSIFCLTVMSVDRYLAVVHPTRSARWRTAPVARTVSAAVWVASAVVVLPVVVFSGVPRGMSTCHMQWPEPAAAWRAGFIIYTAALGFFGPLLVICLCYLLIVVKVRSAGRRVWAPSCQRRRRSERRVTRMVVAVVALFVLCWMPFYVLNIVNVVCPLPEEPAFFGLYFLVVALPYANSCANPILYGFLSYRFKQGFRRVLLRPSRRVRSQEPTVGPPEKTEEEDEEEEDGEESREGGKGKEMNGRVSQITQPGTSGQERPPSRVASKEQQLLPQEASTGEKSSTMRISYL
Chain of Somatostatin receptor type 4 (P31391 whole entry): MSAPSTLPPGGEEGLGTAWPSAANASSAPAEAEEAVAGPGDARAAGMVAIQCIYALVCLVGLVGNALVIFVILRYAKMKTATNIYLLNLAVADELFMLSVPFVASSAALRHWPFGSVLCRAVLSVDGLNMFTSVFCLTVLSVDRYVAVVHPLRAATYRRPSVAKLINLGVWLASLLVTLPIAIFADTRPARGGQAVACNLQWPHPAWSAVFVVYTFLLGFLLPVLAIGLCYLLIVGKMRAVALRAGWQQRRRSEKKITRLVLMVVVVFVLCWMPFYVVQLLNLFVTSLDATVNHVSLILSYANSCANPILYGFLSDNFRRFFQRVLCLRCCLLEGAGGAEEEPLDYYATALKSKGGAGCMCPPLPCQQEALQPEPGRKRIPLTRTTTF
Chain of Somatostatin receptor type 2 (P30874 whole entry): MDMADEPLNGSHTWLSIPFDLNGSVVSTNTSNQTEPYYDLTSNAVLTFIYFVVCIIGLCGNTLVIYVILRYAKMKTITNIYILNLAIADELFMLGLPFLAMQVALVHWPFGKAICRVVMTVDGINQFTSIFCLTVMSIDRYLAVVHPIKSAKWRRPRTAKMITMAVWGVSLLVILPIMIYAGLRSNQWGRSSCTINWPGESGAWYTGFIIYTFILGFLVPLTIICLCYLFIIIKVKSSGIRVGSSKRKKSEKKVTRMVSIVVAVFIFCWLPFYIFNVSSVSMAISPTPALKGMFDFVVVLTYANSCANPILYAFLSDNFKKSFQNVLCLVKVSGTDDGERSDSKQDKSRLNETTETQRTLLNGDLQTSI
Chain of Somatostatin receptor type 1 (P30872 whole entry): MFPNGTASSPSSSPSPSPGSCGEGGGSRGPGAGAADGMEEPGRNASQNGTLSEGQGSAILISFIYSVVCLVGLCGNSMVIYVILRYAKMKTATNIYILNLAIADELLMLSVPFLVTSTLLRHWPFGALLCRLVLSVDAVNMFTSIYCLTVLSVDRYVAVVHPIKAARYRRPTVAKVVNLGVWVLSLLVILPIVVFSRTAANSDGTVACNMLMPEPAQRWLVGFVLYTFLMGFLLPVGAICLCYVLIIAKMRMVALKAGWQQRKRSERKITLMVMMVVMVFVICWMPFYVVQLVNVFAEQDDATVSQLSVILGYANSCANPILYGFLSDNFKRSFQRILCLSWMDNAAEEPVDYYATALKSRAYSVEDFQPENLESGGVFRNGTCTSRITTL

IC50 [1] | IC50 [2] | IC50 [3] | IC50 [4] | IC50 [5] | SMILES
5.3 nM | 0.6 nM | 39 nM | 15 nM | 13 nM | C[C@@H](O)[C@@H]1NC(=O)[C@H](CCCCN)NC(=O)[C@@H](Cc2c[nH]c3ccccc23)NC(=O)[C@H](Cc2ccccc2)NC(=O)[C@H](Cc2ccccc2)NC(=O)[C@H](CCCCN)NC(=O)[C@@H](N)CSSC[C@@H](C(=O)O)NC(=O)[C@H](Cc2ccccc2)NC1=O
> 1000 nM | 229 nM | > 1000 nM | 531 nM | > 1000 nM | C[C@@H](O)[C@@H]1NC(=O)[C@H](CCCCN)NC(=O)[C@@H](Cc2c[nH]c3ccccc23)NC(=O)[C@H](Cc2ccccc2)NC(=O)[C@@H](N)CSSC[C@@H](C(=O)O)NC(=O)[C@H](Cc2ccccc2)NC1=O
> 1000 nM | > 1000 nM | > 1000 nM | > 1000 nM | > 1000 nM | CC(C)NCc1ccc(C[C@@H]2NC(=O)[C@@H](Cc3c[nH]c4ccccc34)NC(=O)[C@@H]3CCC(=O)NCCCC[C@H](NC(=O)[C@H]([C@@H](C)O)NC2=O)C(=O)N[C@@H]([C@@H](C)O)C(=O)N[C@@H](CO)C(=O)N[C@H](C(=O)O)CSSC[C@H](NC(=O)[C@@H](N)Cc2ccc(O)cc2)C(=O)N[C@@H](CCCCN)C(=O)N[C@@H](Cc2ccccc2)C(=O)N3)cc1
89 nM | > 1000 nM | > 1000 nM | > 1000 nM | > 1000 nM | CC(C)NCc1ccc(C[C@@H]2NC(=O)[C@@H](Cc3c[nH]c4ccccc34)NC(=O)[C@@H]3CCC(=O)NCCCC[C@H](NC(=O)[C@H](Cc4ccccc4)NC(=O)[C@H]([C@@H](C)O)NC2=O)C(=O)N[C@@H](CO)C(=O)N[C@H](C(=O)O)CSSC[C@H](NC(=O)[C@@H](N)Cc2ccc(O)c(I)c2)C(=O)N[C@@H](CCCCN)C(=O)N[C@@H](Cc2ccccc2)C(=O)N3)cc1
16 nM | > 1000 nM | > 1000 nM | > 1000 nM | > 1000 nM | CC(C)NCc1ccc(C[C@@H]2NC(=O)[C@@H](Cc3c[nH]c4ccccc34)NC(=O)[C@@H]3CCC(=O)NCCCCCC[C@H](NC(=O)[C@H](Cc4ccccc4)NC(=O)[C@H]([C@@H](C)O)NC2=O)C(=O)N[C@@H](CO)C(=O)N[C@H](C(=O)O)CSSC[C@H](NC(=O)[C@@H](N)Cc2ccc(O)cc2)C(=O)N[C@@H](CCCCN)C(=O)N[C@@H](Cc2ccccc2)C(=O)N3)cc1
74 nM | > 1000 nM | > 1000 nM | > 1000 nM | > 1000 nM | CC(C)NCc1ccc(C[C@@H]2NC(=O)[C@@H](Cc3c[nH]c4ccccc34)NC(=O)[C@@H]3CCC(=O)NCCC(=O)NCC[C@H](NC(=O)[C@H](Cc4ccccc4)NC(=O)[C@H]([C@@H](C)O)NC2=O)C(=O)N[C@@H](CO)C(=O)N[C@H](C(=O)O)CSSC[C@H](NC(=O)[C@@H](N)Cc2ccc(O)cc2)C(=O)N[C@@H](CCCCN)C(=O)N[C@@H](Cc2ccccc2)C(=O)N3)cc1
> 1000 nM | > 1000 nM | > 1000 nM | > 1000 nM | > 1000 nM | CC(C)NCc1ccc(C[C@@H]2NC(=O)[C@@H](Cc3c[nH]c4ccccc34)NC(=O)[C@H]3CCC(=O)NCC[C@@H](NC(=O)[C@H]([C@@H](C)O)NC2=O)C(=O)N[C@@H]([C@@H](C)O)C(=O)N[C@@H](CO)C(=O)N[C@H](C(=O)O)CSSC[C@H](NC(=O)[C@@H](N)Cc2ccc(O)cc2)C(=O)N[C@@H](CCCCN)C(=O)N[C@@H](Cc2ccccc2)C(=O)N3)cc1
> 1000 nM | > 1000 nM | > 1000 nM | > 1000 nM | > 1000 nM | CC(C)NCc1ccc(C[C@@H]2NC(=O)[C@@H](Cc3c[nH]c4ccccc34)NC(=O)[C@H]3CCC(=O)NCC[C@H](NC(=O)[C@H]([C@@H](C)O)NC2=O)C(=O)N[C@@H]([C@@H](C)O)C(=O)N[C@@H](CO)C(=O)N[C@H](C(=O)O)CSSC[C@H](NC(=O)[C@@H](N)Cc2ccc(O)cc2)C(=O)N[C@@H](CCCCN)C(=O)N[C@@H](Cc2ccccc2)C(=O)N3)cc1
112 nM | 1.4 nM | 11 nM | 5 nM | 9.5 nM | C[C@@H](O)[C@@H]1NC(=O)[C@H](Cc2ccccc2)NC(=O)[C@H]([C@@H](C)O)NC(=O)[C@H](CCCCN)NC(=O)[C@@H](Cc2c[nH]c3ccccc23)NC(=O)[C@H](Cc2ccccc2)NC(=O)[C@H](Cc2ccccc2)NC(=O)[C@H](CC(N)=O)NC(=O)[C@@H](N)CSSC[C@@H](C(=O)O)NC1=O
> 1000 nM | > 1000 nM | > 1000 nM | > 1000 nM | > 1000 nM | CC(C)NCc1ccc(C[C@@H]2NC(=O)[C@@H](Cc3c[nH]c4ccccc34)NC(=O)[C@@H]3CCC(=O)NCC[C@H](NC(=O)[C@H]([C@@H](C)O)NC2=O)C(=O)N[C@@H]([C@@H](C)O)C(=O)N[C@@H](CO)C(=O)N[C@H](C(=O)O)CSSC[C@H](NC(=O)[C@@H](N)Cc2ccc(O)cc2)C(=O)N[C@@H](CCCCN)C(=O)N[C@@H](Cc2ccccc2)C(=O)N3)cc1
61 nM | > 1000 nM | > 1000 nM | > 1000 nM | > 1000 nM | CC(C)NCc1ccc(C[C@@H]2NC(=O)[C@@H](Cc3c[nH]c4ccccc34)NC(=O)[C@@H]3CCC(=O)NCCCC(=O)NCC[C@H](NC(=O)[C@H](Cc4ccccc4)NC(=O)[C@H]([C@@H](C)O)NC2=O)C(=O)N[C@@H](CO)C(=O)N[C@H](C(=O)O)CSSC[C@H](NC(=O)[C@@H](N)Cc2ccc(O)cc2)C(=O)N[C@@H](CCCCN)C(=O)N[C@@H](Cc2ccccc2)C(=O)N3)cc1
197 nM | 1 nM | 52 nM | 1.9 nM | 43 nM | C[C@@H](O)[C@@H]1NC(=O)[C@H](Cc2ccccc2)NC(=O)[C@H]([C@@H](C)O)NC(=O)[C@H](CCCCN)NC(=O)[C@@H](Cc2c[nH]c3ccccc23)NC(=O)[C@H](Cc2ccccc2)NC(=O)[C@H](Cc2ccccc2)NC(=O)[C@@H](N)CSSC[C@@H](C(=O)O)NC1=O
> 1000 nM | > 1000 nM | > 1000 nM | > 1000 nM | > 1000 nM | CC(C)NCc1ccc(C[C@@H]2NC(=O)[C@@H](Cc3c[nH]c4ccccc34)NC(=O)[C@@H]3CC(=O)NC[C@H](NC(=O)[C@H](Cc4ccccc4)NC(=O)[C@H]([C@@H](C)O)NC2=O)C(=O)N[C@@H](CO)C(=O)N[C@H](C(=O)O)CSSC[C@H](NC(=O)[C@@H](N)Cc2ccc(O)cc2)C(=O)N[C@@H](CCCCN)C(=O)N[C@@H](Cc2ccccc2)C(=O)N3)cc1
> 1000 nM | > 1000 nM | > 1000 nM | > 1000 nM | > 1000 nM | CC(C)NCc1ccc(C[C@@H]2NC(=O)[C@@H](Cc3c[nH]c4ccccc34)NC(=O)[C@@H]3CCC(=O)NCC(=O)NCC[C@H](NC(=O)[C@H](Cc4ccccc4)NC(=O)[C@H]([C@@H](C)O)NC2=O)C(=O)N[C@@H](CO)C(=O)N[C@H](C(=O)O)CSSC[C@H](NC(=O)[C@@H](N)Cc2ccc(O)cc2)C(=O)N[C@@H](CCCCN)C(=O)N[C@@H](Cc2ccccc2)C(=O)N3)cc1
> 1000 nM | > 1000 nM | > 1000 nM | > 1000 nM | > 1000 nM | CC(C)NCc1ccc(C[C@@H]2NC(=O)[C@@H](Cc3c[nH]c4ccccc34)NC(=O)[C@H](Cc3ccccc3)NC(=O)[C@@H]3CCC(=O)NCCCC[C@H](NC(=O)[C@H]([C@@H](C)O)NC2=O)C(=O)N[C@@H]([C@@H](C)O)C(=O)N[C@@H](CO)C(=O)N[C@H](C(=O)O)CSSC[C@H](NC(=O)[C@@H](N)Cc2ccc(O)cc2)C(=O)N[C@@H](CCCCN)C(=O)N3)cc1
597 nM | > 1000 nM | > 1000 nM | > 1000 nM | > 1000 nM | CC(C)NCc1ccc(C[C@@H]2NC(=O)[C@@H](Cc3c[nH]c4ccccc34)NC(=O)[C@H](Cc3ccccc3)NC(=O)[C@@H]3CCC(=O)NCC[C@H](NC(=O)[C@H]([C@@H](C)O)NC2=O)C(=O)N[C@@H]([C@@H](C)O)C(=O)N[C@@H](CO)C(=O)N[C@H](C(=O)O)CSSC[C@H](NC(=O)[C@@H](N)Cc2ccc(O)cc2)C(=O)N[C@@H](CCCCN)C(=O)N3)cc1
241 nM | > 1000 nM | > 1000 nM | > 1000 nM | > 1000 nM | CC(C)NCc1ccc(C[C@@H]2NC(=O)[C@@H](Cc3c[nH]c4ccccc34)NC(=O)[C@@H]3CCC(=O)NCC[C@H](NC(=O)[C@H](Cc4ccccc4)NC(=O)[C@H]([C@@H](C)O)NC2=O)C(=O)N[C@@H](CO)C(=O)N[C@H](C(=O)O)CSSC[C@H](NC(=O)[C@@H](N)Cc2ccc(O)cc2)C(=O)N[C@@H](CCCCN)C(=O)N[C@@H](Cc2ccccc2)C(=O)N3)cc1
104 nM | > 1000 nM | > 1000 nM | > 1000 nM | > 1000 nM | CC(C)NCc1ccc(C[C@@H]2NC(=O)[C@@H](Cc3c[nH]c4ccccc34)NC(=O)[C@H](Cc3ccccc3)NC(=O)[C@@H]3CCC(=O)NCC[C@H](NC(=O)[C@H](Cc4ccccc4)NC(=O)[C@H]([C@@H](C)O)NC2=O)C(=O)N[C@@H](CO)C(=O)N[C@H](C(=O)O)CSSC[C@H](NC(=O)[C@@H](N)Cc2ccc(O)cc2)C(=O)N[C@@H](CCCCN)C(=O)N3)cc1
> 1000 nM | > 1000 nM | > 1000 nM | > 1000 nM | > 1000 nM | CC(C)NCc1ccc(C[C@@H]2NC(=O)[C@@H](Cc3c[nH]c4ccccc34)NC(=O)[C@H](Cc3ccccc3)NC(=O)[C@H]3CCC(=O)NCC[C@@H](NC(=O)[C@H]([C@@H](C)O)NC2=O)C(=O)N[C@@H]([C@@H](C)O)C(=O)N[C@@H](CO)C(=O)N[C@H](C(=O)O)CSSC[C@H](NC(=O)[C@@H](N)Cc2ccc(O)cc2)C(=O)N[C@@H](CCCCN)C(=O)N3)cc1
